≈ marks a conversion by molar mass, not a printed value.
Columns and labels:
Type in all cases: functional
Staphylococcus aureus [1] = test: Antibacterial activity against 10^5 CFU/mL Staphylococcus aureus RN4220 assessed as inhibition of bacterial growth after 24 hrs by microtiter enzyme-linked immunosorbent assay; settings: RN4220, 24 h
Staphylococcus aureus [2] = test: Antibacterial activity against 10^5 CFU/mL Staphylococcus aureus KCTC 503 assessed as inhibition of bacterial growth after 24 hrs by microtiter enzyme-linked immunosorbent assay; settings: KCTC 503, 24 h
Escherichia coli [3] = test: Antibacterial activity against 10^5 CFU/mL Escherichia coli 1356 assessed as inhibition of bacterial growth after 24 hrs by microtiter enzyme-linked immunosorbent assay; settings: Escherichia coli, 1356, 24 h
Escherichia coli [4] = test: Antibacterial activity against 10^5 CFU/mL Escherichia coli 1682 assessed as inhibition of bacterial growth after 24 hrs by microtiter enzyme-linked immunosorbent assay; settings: Escherichia coli, 1682, 24 h
Staphylococcus aureus [5] = test: Antibacterial activity against 10^5 CFU/mL methicillin-resistant Staphylococcus aureus CCARM 3167 assessed as inhibition of bacterial growth after 24 hrs by microtiter enzyme-linked immunosorbent assay; settings: CCARM 3167, 24 h
In short: (§1)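 Broth microdilution MIC. Bacteria grown to mid-log phase in Mueller-Hinton broth, diluted 1000-fold, and inoculated at 10⁵ CFU/mL in MHB, 0.2 mL/well in 96-well plates. Compounds dissolved in DMSO, final DMSO not exceeding 0.05%, in serial dilutions. Oxacillin and norfloxacin served as positive controls. MIC is the lowest concentration giving complete growth inhibition after 24 h at 37 °C.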

Staphylococcus aureus [6] = test: Antibacterial activity against 10^5 CFU/mL methicillin-resistant Staphylococcus aureus CCARM 3506 assessed as inhibition of bacterial growth after 24 hrs by microtiter enzyme-linked immunosorbent assay; settings: CCARM 3506, 24 h; in short: as §1
Staphylococcus aureus [7] = test: Antibacterial activity against 10^5 CFU/mL quinolone-resistant Staphylococcus aureus CCARM 3505 assessed as inhibition of bacterial growth after 24 hrs by microtiter enzyme-linked immunosorbent assay; settings: CCARM 3505, 24 h; in short: as §1
Staphylococcus aureus [8] = test: Antibacterial activity against 10^5 CFU/mL quinolone-resistant Staphylococcus aureus CCARM 3519 assessed as inhibition of bacterial growth after 24 hrs by microtiter enzyme-linked immunosorbent assay; settings: CCARM 3519, 24 h; in short: as §1
Staphylococcus aureus [9] = test: Ratio of Norfloxacin MIC to compound MIC for methicillin-resistant Staphylococcus aureus CCARM 3167
Staphylococcus aureus [10] = test: Ratio of Norfloxacin MIC to compound MIC for methicillin-resistant Staphylococcus aureus CCARM 3506
Staphylococcus aureus [11] = test: Ratio of oxacillin MIC to compound MIC for methicillin-resistant Staphylococcus aureus CCARM 3167
Staphylococcus aureus [12] = test: Ratio of oxacillin MIC to compound MIC for methicillin-resistant Staphylococcus aureus CCARM 3506

MIC (Staphylococcus aureus [1]) [µg/mL]	MIC (Staphylococcus aureus [2]) [µg/mL]	MIC (Escherichia coli [3]) [µg/mL]	MIC (Escherichia coli [4]) [µg/mL]	SMILES	MIC (Staphylococcus aureus [5]) [µg/mL]	MIC (Staphylococcus aureus [6]) [µg/mL]	MIC (Staphylococcus aureus [7]) [µg/mL]	MIC (Staphylococcus aureus [8]) [µg/mL]	Ratio (Staphylococcus aureus [9])	Ratio (Staphylococcus aureus [10])	Ratio (Staphylococcus aureus [11])	Ratio (Staphylococcus aureus [12])
> 64	> 64	> 64	> 64	O=C(O)c1ccc(CN2C(=O)S/C(=C\c3ccc(/C=C/C(=O)c4ccc(Cl)cc4Cl)cc3)C2=O)cc1	–	–	–	–	–	–	–	–
> 64	> 64	> 64	> 64	O=C(O)c1ccc(CN2C(=O)S/C(=C\c3ccc(/C=C/C(=O)c4cccc(Br)c4)cc3)C2=O)cc1	–	–	–	–	–	–	–	–
> 64	> 64	> 64	> 64	Cc1ccc(C(=O)/C=C/c2ccc(/C=C3\SC(=O)N(Cc4ccc(C(=O)O)cc4)C3=O)cc2)c(C)c1	–	–	–	–	–	–	–	–
> 64	> 64	> 64	> 64	O=C(O)c1ccc(CN2C(=O)S/C(=C\c3ccc(/C=C/C(=O)c4ccc5ccccc5c4)cc3)C2=O)cc1	–	–	–	–	–	–	–	–
> 64	> 64	> 64	> 64	COC(=O)c1ccc(CN2C(=O)S/C(=C\c3ccc(/C=C/C(=O)c4ccc(OC)cc4)cc3)C2=O)cc1	–	–	–	–	–	–	–	–
> 64	> 64	> 64	> 64	COC(=O)c1ccc(CN2C(=O)S/C(=C\c3ccc(/C=C/C(=O)c4cccc(Cl)c4)cc3)C2=O)cc1	–	–	–	–	–	–	–	–
> 64	> 64	> 64	> 64	COC(=O)c1ccc(CN2C(=O)S/C(=C\c3ccc(/C=C/C(=O)c4ccc(C)cc4)cc3)C2=O)cc1	–	–	–	–	–	–	–	–
> 64	> 64	> 64	> 64	Cc1ccc(C(=O)/C=C/c2ccc(/C=C3\SC(=O)N(Cc4ccc(C(=O)O)cc4)C3=O)cc2)cc1	–	–	–	–	–	–	–	–
> 64	> 64	> 64	> 64	O=C(O)c1ccc(CN2C(=O)S/C(=C\c3ccc(/C=C/C(=O)c4ccccc4O)cc3)C2=O)cc1	–	–	–	–	–	–	–	–
> 64	> 64	> 64	> 64	COC(=O)c1ccc(CN2C(=O)S/C(=C\c3ccc(/C=C/C(=O)c4ccccc4O)cc3)C2=O)cc1	–	–	–	–	–	–	–	–
> 64	> 64	> 64	> 64	COC(=O)c1ccc(CN2C(=O)S/C(=C\c3ccc(/C=C/C(=O)c4ccccc4Cl)cc3)C2=O)cc1	–	–	–	–	–	–	–	–
> 64	> 64	> 64	> 64	COC(=O)c1ccc(CN2C(=O)S/C(=C\c3ccc(/C=C/C(=O)c4cccc(O)c4)cc3)C2=O)cc1	–	–	–	–	–	–	–	–
> 64	> 64	> 64	> 64	COC(=O)c1ccc(CN2C(=O)S/C(=C\c3ccc(/C=C/C(=O)c4ccc(Cl)cc4)cc3)C2=O)cc1	–	–	–	–	–	–	–	–
> 64	> 64	> 64	> 64	COc1cccc(C(=O)/C=C/c2ccc(/C=C3\SC(=O)N(Cc4ccc(C(=O)O)cc4)C3=O)cc2)c1	–	–	–	–	–	–	–	–
> 64	> 64	> 64	> 64	COC(=O)c1ccc(CN2C(=O)S/C(=C\c3ccc(/C=C/C(=O)c4cccc(Br)c4)cc3)C2=O)cc1	–	–	–	–	–	–	–	–
> 64	> 64	> 64	> 64	COC(=O)c1ccc(CN2C(=O)S/C(=C\c3ccc(/C=C/C(=O)c4ccc(Cl)cc4Cl)cc3)C2=O)cc1	–	–	–	–	–	–	–	–

SMILES	MIC (Staphylococcus aureus [1]) [µg/mL]	MIC (Staphylococcus aureus [2]) [µg/mL]	MIC (Escherichia coli [3]) [µg/mL]	MIC (Escherichia coli [4]) [µg/mL]	MIC (Staphylococcus aureus [5]) [µg/mL]	MIC (Staphylococcus aureus [6]) [µg/mL]	MIC (Staphylococcus aureus [7]) [µg/mL]	MIC (Staphylococcus aureus [8]) [µg/mL]	Ratio (Staphylococcus aureus [9])	Ratio (Staphylococcus aureus [10])	Ratio (Staphylococcus aureus [11])	Ratio (Staphylococcus aureus [12])
COc1ccccc1C(=O)/C=C/c1ccc(/C=C2\SC(=O)N(Cc3ccc(C(=O)O)cc3)C2=O)cc1	2 (≈ 4 µM)	4 (≈ 8.01 µM)	> 64	> 64	2 (≈ 4 µM)	2 (≈ 4 µM)	4 (≈ 8.01 µM)	2 (≈ 4 µM)	–	–	–	–
O=C(O)c1ccc(CN2C(=O)S/C(=C\c3ccc(/C=C/C(=O)c4ccccc4Br)cc3)C2=O)cc1	2 (≈ 3.65 µM)	4 (≈ 7.29 µM)	> 64	> 64	1 (≈ 1.82 µM)	1 (≈ 1.82 µM)	2 (≈ 3.65 µM)	2 (≈ 3.65 µM)	–	–	–	–
O=C(O)c1ccc(CN2C(=O)S/C(=C\c3ccc(/C=C/C(=O)c4cccc(O)c4)cc3)C2=O)cc1	2 (≈ 4.12 µM)	4 (≈ 8.24 µM)	> 64	> 64	1 (≈ 2.06 µM)	1 (≈ 2.06 µM)	2 (≈ 4.12 µM)	2 (≈ 4.12 µM)	–	–	–	–
O=C(O)c1ccc(CN2C(=O)S/C(=C\c3ccc(/C=C/C(=O)c4ccccc4)cc3)C2=O)cc1	1 (≈ 2.13 µM)	2 (≈ 4.26 µM)	> 64	> 64	1 (≈ 2.13 µM)	0.5 (≈ 1.06 µM)	2 (≈ 4.26 µM)	2 (≈ 4.26 µM)	8	8	64	64
